Assay [1] deals with MT2. Briefly: Concentration of compound causing death in 10% or less of cells in the absence of virus in MT2 cells infected with HIV-2 strain (ROD). The class given is functional, Homo sapiens. In a few lines:
(§1)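 Cytotoxicity controls run alongside the Melbourne antiviral test: uninfected MT2 cells at 5 × 10⁴ per well in RF10, or PBMCs at 3.75 × 10⁵ per well in RF10/IL-2, exposed to duplicate drug dilutions made from a 20 mM stock in 60% v/v ethanol. Incubated 6–7 days at 37 °C, 5% CO₂, then viable cells counted by trypan blue exclusion. CC₁₀ is the highest concentration keeping counts ≥90% of the cell-only control.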

Assay [2] concerns MT2. Put plainly: (§2) Concentration required for causing death in 10% or less of cells in the absence of virus in MT2 cells infected with HIV-1 237288 strain. The class given is functional, Homo sapiens. In outline:
as §1

The target of assay [3] is Human immunodeficiency virus type 1 protease (Human immunodeficiency virus 1) (UniProt Q72874). The settings on record: MT2.
Assay [4] has the same target. The settings on record: PBMC.
The subject of assay [5] is Human immunodeficiency virus 1. Put plainly: Concentration required for causing death in 10% or less of cells in the absence of virus in PBMC cells infected with HIV-1 237288 strain. The format is functional. In outline: as §1
For assay [6], the system named is MT2. Put plainly: Concentration which causing death in 10% or less of cells in the absence of virus in MT2 cells infected with HIV-1 strain 237288. In outline:
as §1

The target of assay [7] is Human immunodeficiency virus type 1 protease (Human immunodeficiency virus 1, UniProt Q72874). Put plainly: Inhibitory constant against HIV-1 protease.
Assay [8] concerns MT2. Described as §2. The format is functional, Human immunodeficiency virus 1. In outline:
as §1

For assay [9], the target named is Human immunodeficiency virus type 1 protease (Human immunodeficiency virus 1) (UniProt Q72874). Briefly: Inhibition of virion associated RT activity relative to untreated, infected control in PBMC cells infected with HIV-1 237288 strain. The class given is cell-based. In a few lines:
(§3)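 Drug dilutions, from a 20 mM stock in 60% v/v ethanol, added in duplicate to MT2 cells (5 × 10⁴ in RF10) or PBMCs (3.75 × 10⁵ in RF10/IL-2). Virus added immediately after: HIV-1 #237288 or HIV-2 ROD, 200 TCID₅₀ for MT2 or 300 TCID₅₀ for PBMC. After 6–7 days at 37 °C, supernatant virus precipitated with PEG and virion RT counted by scintillation, as % of virus-only control. IC₅₀ and IC₉₀ are the concentrations giving 50% and 90% reduction.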

Assay [10] has as its system MT2. Briefly: Concentration required for causing death in 10% or less of cells in the absence of virus on MT2 cells infected with HIV-1 strain 237288. The format is functional, Homo sapiens. In outline: as §1
The target of assay [11] is Human immunodeficiency virus type 1 protease (Human immunodeficiency virus 1) (UniProt Q72874). Put plainly: Inhibition of virion associated RT activity (90% decrease) relative to untreated, infected control on MT2 cells infected with HIV-1 237288 strain. The class given is cell-based. In a few lines:
as §3

Consider `CC(C)CCN(C[C@@H](O)[C@@H]1Cc2ccc(cc2)OCCCCCC(=O)N[C@@H](C(C)C)C(=O)N1)S(=O)(=O)c1ccc(N)cc1`, for which the CC10 in assay [1] was found to be 10000 nM; in assay [2] it was 10000 nM; in assay [5], 50000 nM. The IC90 in assay [3] is 220 nM; in assay [4], 880 nM.

`CC(C)CN(C[C@@H](O)[C@H](Cc1ccccc1)NC(=O)O[C@H]1CCOC1)S(=O)(=O)c1ccc(N)cc1` yielded a CC10 in [6] of 10000 nM.

`CC[C@@H](C)[C@@H]1NC(=O)[C@@H](NC[C@@H](O)[C@H](Cc2ccccc2)NC(=O)[C@@H](NC(=O)c2ccc3ccccc3n2)C(C)C)Cc2ccc(cc2)OCCCNC1=O` had a Ki in assay [7] of 0.3 nM.

For the compound `CC(C)(C)NC(=O)[C@@H]1CN(Cc2cccnc2)CCN1C[C@@H](O)C[C@@H](Cc1ccccc1)C(=O)N[C@H]1c2ccccc2C[C@H]1O.O`, the IC90 in assay [3] came out at 93 nM. Besides, the CC10 in assay [5] and in [8] was 10000 nM each time.

Take `CCC(C)[C@@H]1NC(=O)[C@@H](NC[C@@H](O)C[C@@H](Cc2ccccc2)C(=O)N[C@H]2c3ccccc3C[C@H]2O)Cc2ccc(cc2)OCCCCCNC1=O` (stereo not given in full): the values for the CC10 in [1], in assay [10] and in assay [5] were 30000 nM, 30000 nM and 50000 nM, respectively. The IC90 in [9] came out at 220 nM; in [11] it was 100 nM.

By IC90 is commonly meant the point of the concentration-response curve where the effect stands at 90%. As a reminder, the Ki is the dissociation constant of the complex between target and ligand, obtained from inhibition or displacement.

For the origin of these results see ChEMBL document CHEMBL1133648, “Synthesis, stability, antiviral activity, and protease-bound structures of substrate-mimicking constrained macrocyclic inhibitors of HIV-1 protease” (J Med Chem, 2000).
